Test results reported in ChEMBL document CHEMBL4014335, “Activation of Phenyl 4-(2-Oxo-3-alkylimidazolidin-1-yl)benzenesulfonates Prodrugs by CYP1A1 as New Antimitotics Targeting Breast Cancer Cells” (J Med Chem, 2017).
Activity calls are given as the source filed them. No cut-off for these calls is given here.

Legend:
Homo sapiens = species on record: Homo sapiens; assay: Destabilization of microtubule network in human MDA-MB-231 cells at 8 nM after 24 hrs by fluorescence microscopic analysis; format: cell-based
Cytochrome P450 1A1 = molecular target: T1, Cytochrome P450 1A1 (Homo sapiens, UniProt P04798); assay: Prodrug activation assessed as human supersomes CYP1A1-mediated 3,4,5-trimethoxyphenyl 4-(2-oxoimidazolidin-1-yl)benzenesulfonate formation after 4 hrs by HPLC-MS analysis; format: ADME; conditions: recombinant enzyme
T1 sequence (P04798 whole entry): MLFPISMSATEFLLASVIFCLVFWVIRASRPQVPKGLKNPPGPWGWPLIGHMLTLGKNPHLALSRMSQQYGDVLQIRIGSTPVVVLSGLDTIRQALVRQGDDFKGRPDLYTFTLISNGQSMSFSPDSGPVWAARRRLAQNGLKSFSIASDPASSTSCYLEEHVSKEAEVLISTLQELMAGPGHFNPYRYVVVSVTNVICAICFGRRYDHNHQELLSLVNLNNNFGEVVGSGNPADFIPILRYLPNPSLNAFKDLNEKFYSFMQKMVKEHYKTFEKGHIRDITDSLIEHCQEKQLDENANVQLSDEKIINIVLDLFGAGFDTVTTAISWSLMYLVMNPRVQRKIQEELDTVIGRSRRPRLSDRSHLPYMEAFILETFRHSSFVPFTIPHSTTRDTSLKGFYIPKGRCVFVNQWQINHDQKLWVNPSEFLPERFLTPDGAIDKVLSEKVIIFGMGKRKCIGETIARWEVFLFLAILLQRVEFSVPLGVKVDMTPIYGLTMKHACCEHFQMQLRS

MDA-MB-231 = assay: Antiproliferative activity against ER/PR/HER2 deficient human MDA-MB-231 cells after 72 hrs in presence of phenol red by SRB assay; format: functional, cell-based
Summary of the method: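 SRB antiproliferative assay (modified NCI protocol). Cells seeded per well (SK-BR-3, MDA-MB-231, T47D, HT-1080, HT-1080 CYP1A1 and empty-vector: 3.0 x 10^3; MDA-MB-468: 5.0 x 10^3; MCF7: 7.5 x 10^3), preincubated 24 h. DMSO-solubilized drug added at 0.75 to 1.0 x 10^5 nM, then 72 h. Fixed with cold 10% TCA, stained with 0.1% sulforhodamine B, absorbance read at 530-565 nm. At least two experiments, triplicate cultures.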

Cytochrome P450 1B1 = molecular target: T2, Cytochrome P450 1B1 (Homo sapiens, UniProt Q16678); assay: Prodrug activation assessed as human supersomes CYP1B1-mediated 3,4,5-trimethoxyphenyl 4-(2-oxoimidazolidin-1-yl)benzenesulfonate formation after 4 hrs by HPLC-MS analysis; format: ADME; conditions: recombinant enzyme
T2 sequence (Q16678 whole entry): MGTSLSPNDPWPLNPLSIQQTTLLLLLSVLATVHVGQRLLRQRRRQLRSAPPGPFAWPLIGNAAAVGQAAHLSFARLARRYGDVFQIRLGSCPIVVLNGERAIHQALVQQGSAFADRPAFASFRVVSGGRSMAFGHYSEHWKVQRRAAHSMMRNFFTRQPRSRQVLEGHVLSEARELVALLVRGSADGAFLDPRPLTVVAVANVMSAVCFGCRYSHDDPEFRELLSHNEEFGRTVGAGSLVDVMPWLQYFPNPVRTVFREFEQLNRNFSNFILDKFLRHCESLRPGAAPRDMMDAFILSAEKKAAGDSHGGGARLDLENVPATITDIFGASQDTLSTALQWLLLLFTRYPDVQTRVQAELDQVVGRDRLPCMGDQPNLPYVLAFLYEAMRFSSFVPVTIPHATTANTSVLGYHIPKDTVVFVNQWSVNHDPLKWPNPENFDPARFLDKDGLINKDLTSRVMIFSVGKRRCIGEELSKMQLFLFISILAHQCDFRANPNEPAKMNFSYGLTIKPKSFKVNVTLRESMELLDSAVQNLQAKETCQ

| Drug metabolism (Cytochrome P450 1A1) | Drug metabolism (Cytochrome P450 1B1) | SMILES | Activity (Homo sapiens) | Activity (MDA-MB-231) |
| --- | --- | --- | --- | --- |
| – | – | COc1cc(OS(=O)(=O)c2ccc(N3CCNC3=O)cc2)cc(OC)c1OC | inactive | – |
| Metabolite_Detected | Metabolite_Notdetected | CCCCN1CCN(c2ccc(S(=O)(=O)Oc3cc(OC)c(OC)c(OC)c3)cc2)C1=O | – | inactive |
